Measurements collected from several papers.
Protocols differ between the studies behind these lines.
Cnr2: Cannabinoid receptor 2 (Cnr2, Mus musculus, UniProt P47936)
mreB: mreB (Escherichia coli, UniProt P0A9X4)

`COC(=O)[C@H](CCC(=O)Nc1cccc2c1ccn2Cc1cccc(C(N)=O)c1)NC(=O)OCc1ccccc1` gave an IC50 of 67000 nM (NAD-dependent protein deacetylase sirtuin-1 (SIRT1, Homo sapiens, UniProt Q96EB6); enzyme activity; inhibitor).
The EC50 of `Cc1nonc1Cn1nnc2c(N3CC[C@H](O)C3)nc(C(C)(C)C)nc21` is reported as 0.2 nM (Cnr2; cAMP; agonist).
The IC50 of `O=P(O)(O)Oc1cccc(OP(=O)(O)O)c1` is reported as 55000 nM (Signal transducer and activator of transcription 5B, SH2 (STAT5B, Homo sapiens, UniProt P51692); ligand displacement; FP).
With `CC(NCCCNC(=O)c1cc(Cl)c(Cl)s1)c1cc2cc(Br)ccc2[nH]1` (stereo not shown) the IC50 was 6000 nM (mreB; ATPase activity; inhibitor; absorbance).
With `CCCCNNC(=O)c1ccc(Br)cc1` the IC50 was over 100000 nM (Histone deacetylase 4 (HDAC4, Homo sapiens, UniProt P56524); enzyme activity; inhibitor; fluorescence).
With `CCOC(=O)C(CC)(CCCSCCOCCOCCOCCOCCNC(=O)OC(C)(C)C)NC(=O)c1ccc(C2CC2)c(Cc2ccc(F)cc2)n1` (stereo not shown) the EC50 was 31 nM (Cnr2; cAMP; agonist).
`CC(N)c1cc2cc(Br)ccc2[nH]1` (stereo not shown) has an IC50 of 120000 nM (mreB; ATPase activity; inhibitor; absorbance).
With `Cc1nc([C@@](C)(CC2CC2)NC(=O)c2cc(OCC(F)(F)F)c(C3CC3)cn2)no1` the EC50 was 3 nM (Cnr2; cAMP; agonist).
`N[C@@H](CCP(=O)(O)O)C(=O)O` gave an EC50 of 117000 nM (Metabotropic glutamate receptor 7 (Grm7, Rattus norvegicus, UniProt P35400); calcium signal; agonist).
`Cc1ccnc2c1NC(=O)c1cccnc1N2C1CC1` gave an IC50 of 1400 nM (pol (Feline immunodeficiency virus, UniProt P16088); enzyme activity; inhibitor).
`C[C@]12CC[C@@H]3c4ccc(O)cc4CC[C@H]3[C@@H]1CC[C@@H]2O` gave a Kd of 1500 nM (Protein disulfide-isomerase (P4HB, Homo sapiens, UniProt P07237); binding; radioligand).
`CCCc1ccc(-c2ccc([C@@H](CO)C(=O)N[C@H](C)c3ccccc3)cc2)cc1` gave an EC50 of 138 nM (G protein-coupled receptor 88 (Homo sapiens, UniProt Q9GZN0); cAMP; agonist; TR-FRET).
For `CCOC(=O)C(CC)(CCCSCCOCCOCCOCCNC(=O)OC(C)(C)C)NC(=O)c1ccc(C2CC2)c(Cc2ccc(F)cc2)n1` (stereo not shown), the Ki was 117 nM (Cnr2; ligand displacement; radioligand; cell membranes).
For `CC(C)C[C@@H]1C(=O)N[C@H]([C@@H](C)O)C(=O)N[C@H](C)[C@@H](C)C(=O)O[C@@H](Cc2ccccc2)C(=O)N(C)[C@@H](C(C)C)C(=O)N2CCC[C@H]2C(=O)N(C)[C@H](Cc2ccccc2)C2=N[C@@H](CS2)C(=O)N[C@H](C)C2=N[C@@H](CS2)C(=O)N1C`, the IC50 was 21300 nM (Procathepsin L (CTSL, Homo sapiens, UniProt P07711); enzyme activity; inhibitor).
`O=C(NCc1ccc(F)cc1)c1cccc(Nc2ccc(-c3ccccc3)nn2)c1` has an IC50 of 8200 nM (Anoctamin-2 (ANO2, Homo sapiens, UniProt Q9NQ90); ion flux; inhibitor).
`CCOC(=O)C(CC)(CCCSCCOCCOCCNc1ccc([N+](=O)[O-])c2nonc12)NC(=O)c1ccc(C2CC2)c(Cc2ccc(F)cc2)n1` (racemic) gave a Ki of 73 nM (Cnr2; ligand displacement; radioligand; cell membranes).
